ChEMBL document CHEMBL1649383, “Mode of action of epoxyphomalins A and B and characterization of related metabolites from the marine-derived fungus Paraconiothyrium sp” (J Nat Prod, 2010)
Values after ≈ are worked out from the molar mass of the structure shown.

How the values were obtained:
[1] = Cytotoxicity against human CNXF 498NL cells at 0.01 ug/ml relative to control; assay type: functional
T-24 [2] = experiment: Cytotoxicity against human T24 cells; assay type: functional, cell-based
Method in brief: (§1)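 Monolayer cell survival and proliferation assay run across a panel of 36 human tumor cell lines, with IC50 determined from the resulting growth data.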

[3] = Cytotoxicity against human GXF251L cells; assay type: functional, cell-based; details: GXF 251L
Method in brief: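 Monolayer cell survival and proliferation assay, run within a panel of 36 human tumor cell lines; IC50 determined per cell line.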

[4] = Cytotoxicity against human LXFA 289L cells; assay type: functional, cell-based
Method in brief: (§2)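 Monolayer cell survival and proliferation assay run across a panel of 36 human tumour cell lines; IC50 values determined.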

[5] = Cytotoxicity against human MEXF 394NL cells; assay type: functional, cell-based; method in brief: as §1
[6] = Cytotoxicity against human MEXF 514L cells; assay type: functional, cell-based; method in brief: as §1
[7] = Cytotoxicity against human MEXF 520L cells; assay type: functional, cell-based; method in brief: as §1
LNCaP [8] = experiment: Cytotoxicity against human LNCAP cells; assay type: functional, cell-based; method in brief: as §2
[9] = Cytotoxicity against human PC3M cells; assay type: functional, cell-based; details: PC-3M; method in brief: as §1
[10] = Cytotoxicity against human RXF 944L cells; assay type: functional, cell-based; method in brief: as §1
[11] = Cytotoxicity against human UXF 1138L cells; assay type: functional, cell-based; method in brief: as §1
[12] = Cytotoxicity against human LXFA 289L cells at 0.001 ug/ml relative to control; assay type: functional
[13] = Cytotoxicity against human MEXF 462NL cells at 0.001 ug/ml relative to control; assay type: functional
[14] = Cytotoxicity against human MEXF 514L cells at 0.001 ug/ml relative to control; assay type: functional
[15] = Cytotoxicity against human OVXF 1619L cells at 0.001 ug/ml relative to control; assay type: functional
DU-145 [16] = experiment: Cytotoxicity against human DU145 cells at 0.001 ug/ml relative to control; assay type: functional
LNCaP [17] = experiment: Cytotoxicity against human LNCAP cells at 0.001 ug/ml relative to control; assay type: functional
[18] = Cytotoxicity against human RXF 944L cells at 0.001 ug/ml relative to control; assay type: functional
[19] = Cytotoxicity against human HNXF 536L cells at 0.01 ug/ml relative to control; assay type: functional
[20] = Cytotoxicity against human LXFL 1121L cells at 0.01 ug/ml relative to control; assay type: functional
[21] = Cytotoxicity against human LXFL 529L cells at 0.01 ug/ml relative to control; assay type: functional
[22] = Cytotoxicity against human MEXF 276L cells at 0.01 ug/ml relative to control; assay type: functional, MEXF276L
[23] = Cytotoxicity against human PXF 1752L cells at 0.01 ug/ml relative to control; assay type: functional
[24] = Cytotoxicity against human UXF 1138L cells at 0.01 ug/ml relative to control; assay type: functional
[25] = Cytotoxicity against human LXFL 529L cells at 0.1 ug/ml relative to control; assay type: functional
[26] = Cytotoxicity against human LXFA 629L cells at 0.1 ug/ml relative to control; assay type: functional
MCF7 [27] = experiment: Cytotoxicity against human MCF7 cells at 0.1 ug/ml relative to control; assay type: functional
[28] = Cytotoxicity against human MEXF 462NL cells at 0.1 ug/ml relative to control; assay type: functional
CWR22R = experiment: Cytotoxicity against human 22Rv1 cells at 0.1 ug/ml relative to control; assay type: functional
[29] = Cytotoxicity against human RXF 1781L cells at 0.1 ug/ml relative to control; assay type: functional
[30] = Cytotoxicity against human RXF 393NL cells at 0.1 ug/ml relative to control; assay type: functional
[31] = Cytotoxicity against human BXF 1218L cells at 1 ug/ml relative to control; assay type: functional
[32] = Cytotoxicity against human CNXF 498NL cells at 1 ug/ml relative to control; assay type: functional
SF-268 [33] = experiment: Cytotoxicity against human SF268 cells at 1 ug/ml relative to control; assay type: functional
HCT-116 = experiment: Cytotoxicity against human HCT116 cells at 1 ug/ml relative to control; assay type: functional
NCI-H460 = experiment: Cytotoxicity against human H460 cells at 1 ug/ml relative to control; assay type: functional
[34] = Cytotoxicity against human MEXF 462NL cells at 1 ug/ml relative to control; assay type: functional
[35] = Cytotoxicity against human MEXF 514L cells at 1 ug/ml relative to control; assay type: functional
PANC-1 = experiment: Cytotoxicity against human PANC1 cells at 1 ug/ml relative to control; assay type: functional
LNCaP [36] = experiment: Cytotoxicity against human LNCAP cells at 1 ug/ml relative to control; assay type: functional
[37] = Cytotoxicity against human RXF 486L cells at 1 ug/ml relative to control; assay type: functional
[38] = Cytotoxicity against human RXF 944L cells at 1 ug/ml relative to control; assay type: functional
[39] = Cytotoxicity against human BXF 1218L cells at 10 ug/ml relative to control; assay type: functional
T-24 [40] = experiment: Cytotoxicity against human T24 cells at 10 ug/ml relative to control; assay type: functional
[41] = Cytotoxicity against human CNXF 498NL cells at 10 ug/ml relative to control; assay type: functional
SF-268 [42] = experiment: Cytotoxicity against human SF268 cells at 10 ug/ml relative to control; assay type: functional
[43] = Cytotoxicity against human GXF251L cells at 10 ug/ml relative to control; assay type: functional
MCF7 [44] = experiment: Cytotoxicity against human MCF7 cells at 10 ug/ml relative to control; assay type: functional
[45] = Cytotoxicity against human MEXF 394NL cells at 10 ug/ml relative to control; assay type: functional
[46] = Cytotoxicity against human MEXF 514L cells at 10 ug/ml relative to control; assay type: functional
DU-145 [47] = experiment: Cytotoxicity against human DU145 cells at 10 ug/ml relative to control; assay type: functional
[48] = Cytotoxicity against human RXF 1781L cells at 10 ug/ml relative to control; assay type: functional
[49] = Cytotoxicity against human RXF 393NL cells at 10 ug/ml relative to control; assay type: functional
[50] = Cytotoxicity against human RXF 486L cells at 10 ug/ml relative to control; assay type: functional
[51] = Cytotoxicity against human RXF 944L cells at 10 ug/ml relative to control; assay type: functional

C=C1[C@@H](O)[C@H]2O[C@@]2(C[C@H]2C(C)=CC[C@H]3C(C)(C)CCC[C@]23C)[C@@H](O)[C@H]1O [EPOXYPHOLAMIN D]
Activity [1]: 91%
IC50 (T-24 [2]): 12 µM
IC70 (T-24 [2]): 6.41 µg/mL (≈ 17.7 µM)
IC90 (T-24 [2]): 9.44 µg/mL (≈ 26 µM)
IC50 [3]: 2.07 µM
IC70 [3]: 2.75 µg/mL (≈ 7.6 µM)
IC90 [3]: 17.4 µg/mL (≈ 47.9 µM)
IC50 [4]: 18.5 µM
IC70 [4]: 13.9 µg/mL (≈ 38.3 µM)
IC90 [4]: 28.9 µg/mL (≈ 79.6 µM)
IC50 [5]: 6.76 µM
IC70 [5]: 4.64 µg/mL (≈ 12.8 µM)
IC90 [5]: 8.8 µg/mL (≈ 24.3 µM)
IC50 [6]: 11.6 µM
IC70 [6]: 6.57 µg/mL (≈ 18.1 µM)
IC90 [6]: 10.2 µg/mL (≈ 28.2 µM)
IC50 [7]: 7.67 µM
IC70 [7]: 4.91 µg/mL (≈ 13.6 µM)
IC90 [7]: 8.68 µg/mL (≈ 23.9 µM)
IC50 (LNCaP [8]): 17 µM
IC70 (LNCaP [8]): 9.38 µg/mL (≈ 25.9 µM)
IC90 (LNCaP [8]): 14.3 µg/mL (≈ 39.5 µM)
IC50 [9]: 0.72 µM
IC70 [9]: 0.605 µg/mL (≈ 1.67 µM)
IC90 [9]: 4.12 µg/mL (≈ 11.4 µM)
IC50 [10]: 10.8 µM
IC70 [10]: 6.58 µg/mL (≈ 18.1 µM)
IC90 [10]: 11.1 µg/mL (≈ 30.6 µM)
IC50 [11]: 6.15 µM
IC70 [11]: 4.64 µg/mL (≈ 12.8 µM)
IC90 [11]: 9.64 µg/mL (≈ 26.6 µM)
Activity [12]: 98%
Activity [13]: 133%
Activity [14]: 119%
Activity [15]: 122%
Activity (DU-145 [16]): 91%
Activity (LNCaP [17]): 82%
Activity [18]: 150%
Activity [19]: 76%
Activity [20]: 135%
Activity [21]: 99%
Activity [22]: 98%
Activity [23]: 101%
Activity [24]: 107%
Activity [25]: 100%
Activity [26]: 81%
Activity (MCF7 [27]): 96%
Activity [28]: 167%
Activity (CWR22R): 90%
Activity [29]: 98%
Activity [30]: 134%
Activity [31]: 29%
Activity [32]: 55%
Activity (SF-268 [33]): 117%
Activity (HCT-116): 87%
Activity (NCI-H460): 86%
Activity [34]: 68%
Activity [35]: 115%
Activity (PANC-1): 68%
Activity (LNCaP [36]): 136%
Activity [37]: 82%
Activity [38]: 102%
Activity [39]: 17%
Activity (T-24 [40]): 7%
Activity [41]: 4%
Activity (SF-268 [42]): 1%
Activity [43]: 16%
Activity (MCF7 [44]): 5%
Activity [45]: 6%
Activity [46]: 11%
Activity (DU-145 [47]): 12%
Activity [48]: 21%
Activity [49]: 10%
Activity [50]: 10%
Activity [51]: 14%
